The values below come from ChEMBL document CHEMBL4118216, “Adamantyl thioureas as soluble epoxide hydrolase inhibitors” (Bioorg Med Chem Lett, 2018).

In brackets after ≈: the same amount, converted by molar mass.

Series [1] concerns the target T1, Bifunctional epoxide hydrolase 2 (Homo sapiens, UniProt P34913).
T1 sequence (P34913 whole entry): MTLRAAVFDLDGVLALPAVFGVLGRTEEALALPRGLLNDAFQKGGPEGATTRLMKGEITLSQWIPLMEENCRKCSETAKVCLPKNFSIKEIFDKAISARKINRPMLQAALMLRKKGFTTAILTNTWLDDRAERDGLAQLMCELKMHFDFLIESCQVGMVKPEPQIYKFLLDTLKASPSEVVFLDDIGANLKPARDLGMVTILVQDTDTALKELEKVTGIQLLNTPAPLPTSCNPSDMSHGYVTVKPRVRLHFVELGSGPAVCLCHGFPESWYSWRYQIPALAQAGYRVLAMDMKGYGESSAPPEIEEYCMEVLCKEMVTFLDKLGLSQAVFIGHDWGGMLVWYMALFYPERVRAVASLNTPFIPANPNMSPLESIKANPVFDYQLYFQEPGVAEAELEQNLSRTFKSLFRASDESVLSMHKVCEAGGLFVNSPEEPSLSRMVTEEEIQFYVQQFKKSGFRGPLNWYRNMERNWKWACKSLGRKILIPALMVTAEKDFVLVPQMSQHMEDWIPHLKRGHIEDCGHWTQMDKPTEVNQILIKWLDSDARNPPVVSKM
The series can be described thus: Inhibition of recombinant human sEH expressed in baculovirus expression system using CMNPC as substrate preincubated for 5 mins followed by substrate addition measured for 10 mins by fluorescent based assay. An outline of the steps: (§1)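 Kinetic fluorescent assay giving IC50 values; each value is the mean of three separate experiments.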

The nature of series [2]: Aqueous solubility of the compound in 0.1 M sodium phosphate buffer at pH 7.4. It counts as physicochemical. An outline of the steps: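 Solubility determined in 0.1 M sodium phosphate buffer, pH 7.4, with 1% DMSO present.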
Series [3] concerns the target T2, Bifunctional epoxide hydrolase 2 (Mus musculus, UniProt P34914).
T2 sequence (P34914 whole entry): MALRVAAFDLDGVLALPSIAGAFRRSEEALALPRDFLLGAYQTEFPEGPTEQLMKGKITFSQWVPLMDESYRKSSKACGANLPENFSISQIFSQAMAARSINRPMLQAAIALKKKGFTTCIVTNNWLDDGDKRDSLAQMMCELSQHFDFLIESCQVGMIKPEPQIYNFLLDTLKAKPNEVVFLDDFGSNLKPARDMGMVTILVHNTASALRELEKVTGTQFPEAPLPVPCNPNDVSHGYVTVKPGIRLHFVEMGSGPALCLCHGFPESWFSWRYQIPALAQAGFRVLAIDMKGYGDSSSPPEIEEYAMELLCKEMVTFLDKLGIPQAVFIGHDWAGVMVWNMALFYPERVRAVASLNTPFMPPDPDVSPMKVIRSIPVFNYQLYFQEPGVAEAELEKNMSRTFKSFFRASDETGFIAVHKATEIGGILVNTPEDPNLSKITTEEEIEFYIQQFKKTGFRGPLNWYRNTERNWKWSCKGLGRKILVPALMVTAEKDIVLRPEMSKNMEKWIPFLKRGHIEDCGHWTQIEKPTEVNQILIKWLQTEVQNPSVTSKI
The series can be described thus: Inhibition of recombinant mouse sEH expressed in baculovirus expression system using CMNPC as substrate preincubated for 5 mins followed by substrate addition measured for 10 mins by fluorescent based assay. In a few lines: as §1

The target in series [4] is T3, Bifunctional epoxide hydrolase 2 (Rattus norvegicus, UniProt P80299).
T3 sequence (P80299 whole entry): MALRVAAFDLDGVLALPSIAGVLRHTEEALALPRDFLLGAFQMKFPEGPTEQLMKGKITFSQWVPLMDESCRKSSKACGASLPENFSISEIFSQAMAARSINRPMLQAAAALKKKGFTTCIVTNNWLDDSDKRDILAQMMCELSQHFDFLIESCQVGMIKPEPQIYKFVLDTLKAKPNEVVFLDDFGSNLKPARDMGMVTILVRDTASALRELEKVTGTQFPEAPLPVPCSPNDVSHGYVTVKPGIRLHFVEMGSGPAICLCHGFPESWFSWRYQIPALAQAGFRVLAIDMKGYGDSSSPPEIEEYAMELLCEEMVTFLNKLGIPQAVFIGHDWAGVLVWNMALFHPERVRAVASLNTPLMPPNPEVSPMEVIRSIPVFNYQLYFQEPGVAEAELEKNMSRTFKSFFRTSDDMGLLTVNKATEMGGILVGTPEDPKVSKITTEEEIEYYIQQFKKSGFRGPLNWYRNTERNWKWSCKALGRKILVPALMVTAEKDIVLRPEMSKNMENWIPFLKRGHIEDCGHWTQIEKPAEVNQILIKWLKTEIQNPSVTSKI
The series can be described thus: Inhibition of rat sEH using CMNPC as substrate preincubated for 5 mins followed by substrate addition measured for 10 mins by fluorescent based assay. In a few lines: as §1

As for `CC(NC(=S)Nc1ccc(F)cc1)C12CC3CC(CC(C3)C1)C2` (centres undefined), in series [1], the IC50 was 1.08 µM. Besides, the solubility in series [2] fell in the range of 75 to 100 µM (≈ 24.9 to 33.2 µg/mL).
`S=C(Nc1ccc(C23CC4CC(CC(C4)C2)C3)cc1)NC1C2CC3CC(C2)CC1C3` (centres undefined): the half-maximal inhibitory concentration (IC50) in series [1] is 5.94 µM. The compound also had a solubility in series [2] of 175 to 200 µM (≈ 73.6 to 84.1 µg/mL).
As for `S=C(NCCCCCCCCNC(=S)NC12CC3CC(CC(C3)C1)C2)NC12CC3CC(CC(C3)C1)C2`, the figures for the IC50 in series [3], in series [4] and in series [1] were 1.17 µM, 0.374 µM and 0.0098 µM, respectively. Further, in series [2], the solubility was 40 to 50 µM (≈ 21.2 to 26.5 µg/mL).
The like results for `S=C(NCCCCCCNC(=S)NC12CC3CC(CC(C3)C1)C2)NC12CC3CC(CC(C3)C1)C2` were, in that order, 0.0506 µM, 0.0616 µM, 0.0077 µM and 70 to 80 µM (≈ 35.2 to 40.2 µg/mL).
Take `S=C(NCCNC(=S)NC12CC3CC(CC(C3)C1)C2)NC12CC3CC(CC(C3)C1)C2`: the IC50 in series [1] worked out at 0.987 µM. Further, the solubility in series [2] was in the range of 100 to 110 µM (≈ 44.7 to 49.1 µg/mL).
Regarding `S=C(NCCCCCNC(=S)NC12CC3CC(CC(C3)C1)C2)NC12CC3CC(CC(C3)C1)C2`, the IC50 in series [3] was 0.0362 µM; in series [4] it was 0.0461 µM; in series [1], 0.0211 µM. This compound also returned a solubility in series [2] of 80 to 90 µM (≈ 39.1 to 44 µg/mL).
As to `CC12CC3CC(C)(C1)CC(NC(=S)Nc1cccc(F)c1)(C3)C2`, the IC50 in series [1] stood at 0.058 µM. Further, the solubility in series [2] lay in the range of 50 to 60 µM (≈ 16.6 to 19.9 µg/mL).
For `S=C(NC12CC3CC(CC(C3)C1)C2)NC12CC3CC(CC(C3)C1)C2` the same measures were 0.0112 µM and 30 to 40 µM (≈ 10.3 to 13.8 µg/mL).
For `CC(NC(=S)Nc1cccc(F)c1)C12CC3CC(CC(C3)C1)C2` (centres undefined) the same measures were 0.451 µM and 35 to 45 µM (≈ 11.6 to 15 µg/mL).
For `CC12CC3CC(C)(C1)CC(NC(=S)Nc1ccc(F)cc1)(C3)C2` the same measures were 0.551 µM and 175 to 200 µM (≈ 58.2 to 66.5 µg/mL).
Regarding `CC(NC(=S)NC1C2CC3CC(C2)CC1C3)C12CC3CC(CC(C3)C1)C2` (centres undefined), the IC50 in series [1] turned out to be 7.78 µM. Further, the solubility in series [2] was 30 to 40 µM (≈ 11.2 to 14.9 µg/mL).
In series [2], `O=C(NC12CC3CC(CC(C3)C1)C2)NC12CC3CC(CC(C3)C1)C2` gave a solubility of 5 to 10 µM (≈ 1.64 to 3.29 µg/mL).
On to `Fc1ccc(NC(=S)NCC23CC4CC(CC(C4)C2)C3)cc1`, for which the IC50 in series [1] came out at 0.159 µM. Also, the solubility in series [2] lay within 150 to 175 µM (≈ 47.8 to 55.7 µg/mL).
For `CC12CC3CC(C)(C1)CC(NC(=S)Nc1ccccc1)(C3)C2` the same measures were 1.22 µM and 40 to 60 µM (≈ 12.6 to 18.9 µg/mL).
For `S=C(Nc1ccc(C23CC4CC(CC(C4)C2)C3)cc1)NC12CC3CC(CC(C3)C1)C2` the same measures were 1.25 µM and 30 to 40 µM (≈ 12.6 to 16.8 µg/mL).
The like results for `S=C(NCCC12CC3CC(CC(C3)C1)C2)Nc1ccc(C23CC4CC(CC(C4)C2)C3)cc1` were, in that order, 5.33 µM and 100 to 120 µM (≈ 44.9 to 53.8 µg/mL).
As to `CC(NC(=S)Nc1ccccc1)C12CC3CC(CC(C3)C1)C2` (centres undefined), the IC50 in series [1] worked out at 2.59 µM.
Consider `CC12CC3CC(C)(C1)CC(NC(=S)NC14CC5CC(CC(C5)C1)C4)(C3)C2`, for which, in series [1], the 50% inhibitory concentration (IC50) stood at 0.0161 µM. Moreover, the solubility in series [2] was in the range of 30 to 40 µM (≈ 11.2 to 14.9 µg/mL).
`O=C(NCCCCNC(=O)NCC12CC3CC(CC(C3)C1)C2)NCC12CC3CC(CC(C3)C1)C2` yielded a solubility in series [2] of 50 to 75 µM (≈ 23.5 to 35.3 µg/mL).
As for `CC12CC3CC(C)(C1)CC(NC(=S)Nc1ccc(C45CC6CC(CC(C6)C4)C5)cc1)(C3)C2`, the IC50 in series [1] amounted to 2.48 µM. For the same compound, in series [2], the solubility lay within 70 to 80 µM (≈ 31.4 to 35.9 µg/mL).
For `S=C(NCCC12CC3CC(CC(C3)C1)C2)NC1C2CC3CC(C2)CC1C3` (centres undefined) the same measures were 0.259 µM and 125 to 150 µM (≈ 46.6 to 55.9 µg/mL).
For the compound `S=C(Nc1ccc(Cl)cc1)NC12CC3CC(CC(C3)C1)C2`, in series [1], the concentration for half-maximal inhibition (IC50) was 0.0347 µM.
`O=C(NCCCCCCCCNC(=O)NC1C2CC3CC(C2)CC1C3)NC1C2CC3CC(C2)CC1C3` (centres undefined) gave a solubility in series [2] of 5 to 10 µM (≈ 2.49 to 4.99 µg/mL).
In the case of `S=C(Nc1ccc(C23CC4CC(CC(C4)C2)C3)cc1)Nc1ccc(C23CC4CC(CC(C4)C2)C3)cc1`, in series [1], the 50% inhibitory concentration (IC50) was 15.3 µM. Further, the solubility in series [2] is 100 to 125 µM (≈ 49.7 to 62.1 µg/mL).

One may read the IC50 as the midpoint of a concentration-inhibition curve. The solubility is the dissolved amount per volume that the medium holds. A high value points to a readily soluble substance.
